Measurements from ChEMBL document CHEMBL4689842, “EUbOPEN Chemogenomics Library wave 1” (2021).

Experiments:
Type in all cases: toxicity, cell-based
[1] = test system: U2OS; experiment: Multiplex assay against U2OS; conditions: human
Summary of the method: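 Phenotypes for tubulin, mitochondrial mass and membrane permeability are expressed as per cents of healthy-nucleus cells. Cells were stained live at seeding with Hoechst33342, BioTracker Green Microtubule Cytoskeleton Dye, MitoTracker Red and Annexin V Alexa Fluor 680, then imaged after compound addition on a CQ1 microscope at 37°C and 5% CO2. Machine-learning gating in CellPathfinder separated Hoechst high-intensity objects from normal cells, divided normal cells by nuclear state (healthy, pyknosed, fragmented) and divided pyknosed cells into mitotic or apoptotic.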

[2] = test system: U2OS; experiment: Incucyte cell viability with U2OS; conditions: human, 10 µM, compound concentration 10 uM; further: filed as whole numbers so only -1 and 0 and 1 occur
[3] = test system: Fibroblast; experiment: Incucyte cell viability with human fibroblast; conditions: 10 µM, compound concentration 10 uM; further: filed as whole numbers so only -1 and 0 and 1 occur
[4] = test system: HEK-293T; experiment: Incucyte cell viability with HEK293T; conditions: human, 10 µM, compound concentration 10 uM; further: filed as whole numbers so only -1 and 0 and 1 occur
[5] = 12 h, 1 µM, compound concentration 1 uM, replicate 1
[6] = 12 h, 1 µM, compound concentration 1 uM, replicate 2
[7] = 12 h, 10 µM, compound concentration 10 uM, replicate 1
[8] = 12 h, 10 µM, compound concentration 10 uM, replicate 2
[9] = 24 h, 1 µM, compound concentration 1 uM, replicate 1
[10] = 24 h, 1 µM, compound concentration 1 uM, replicate 2
[11] = 24 h, 10 µM, compound concentration 10 uM, replicate 1
[12] = 24 h, 10 µM, compound concentration 10 uM, replicate 2
[13] = 0 h, replicate number 2, timepoint 0 hours
[14] = 6 h, replicate number 1, timepoint 6 hours
[15] = 12 h, replicate number 1, timepoint 12 hours
[16] = 18 h, replicate number 1, timepoint 18 hours
[17] = 24 h, replicate number 1, timepoint 24 hours
[18] = 0 h, replicate number 1, timepoint 0 hours
[19] = 24 h, replicate number 2, timepoint 24 hours

SMILES: CN(C)CCOc1ccc(-c2nc(-c3ccncc3)c(-c3ccc4c(c3)CC/C4=N\O)[nH]2)cc1 [SB590885]
- Population Apoptotic (%) [1, 5]: 72%
- Population Fragmented Nuclei (%) [1, 5]: 22%
- Population Healthy Nuclei (%) [1, 5]: 42%
- Population Hoechst High Intensity Objects (%) [1, 5]: 9%
- Population Membrane Permeable-Phenotype (%) [1, 5]: 45%
- Population Mitochondria Different-Phenotype (%) [1, 5]: 30%
- Population Mitotic Cells (%) [1, 5]: 27%
- Population Normal (%) [1, 5]: 90%
- Population Pyknosed Nuclei (%) [1, 5]: 34%
- Population Tubulin-Different-Phenotype (%) [1, 5]: 54%
- Total Cell Count [1, 5]: 200
- Population Apoptotic (%) [1, 6]: 88%
- Population Fragmented Nuclei (%) [1, 6]: 41%
- Population Healthy Nuclei (%) [1, 6]: 34%
- Population Hoechst High Intensity Objects (%) [1, 6]: 15%
- Population Membrane Permeable-Phenotype (%) [1, 6]: 38%
- Population Mitochondria Different-Phenotype (%) [1, 6]: 28%
- Population Mitotic Cells (%) [1, 6]: 11%
- Population Normal (%) [1, 6]: 84%
- Population Pyknosed Nuclei (%) [1, 6]: 23%
- Population Tubulin-Different-Phenotype (%) [1, 6]: 51%
- Total Cell Count [1, 6]: 155
- Population Apoptotic (%) [1, 7]: 42%
- Population Fragmented Nuclei (%) [1, 7]: 5%
- Population Hoechst High Intensity Objects (%) [1, 7]: 3%
- Population Membrane Permeable-Phenotype (%) [1, 7]: 11%
- Population Mitochondria Different-Phenotype (%) [1, 7]: 23%
- Population Mitotic Cells (%) [1, 7]: 57%
- Population Normal (%) [1, 7]: 96%
- Population Pyknosed Nuclei (%) [1, 7]: 7%
- Population Tubulin-Different-Phenotype (%) [1, 7]: 26%
- Total Cell Count [1, 7]: 149
- Population Apoptotic (%) [1, 8]: 37%
- Population Fragmented Nuclei (%) [1, 8]: 6%
- Population Healthy Nuclei (%) [1, 8]: 87%
- Population Hoechst High Intensity Objects (%) [1, 8]: 10%
- Population Membrane Permeable-Phenotype (%) [1, 8]: 14%
- Population Mitochondria Different-Phenotype (%) [1, 8]: 28%
- Population Mitotic Cells (%) [1, 8]: 62%
- Population Normal (%) [1, 8]: 89%
- Population Pyknosed Nuclei (%) [1, 8]: 5%
- Population Tubulin-Different-Phenotype (%) [1, 8]: 33%
- Total Cell Count [1, 8]: 78
- Population Apoptotic (%) [1, 9]: 85%
- Population Fragmented Nuclei (%) [1, 9]: 15%
- Population Healthy Nuclei (%) [1, 9]: 38%
- Population Hoechst High Intensity Objects (%) [1, 9]: 19%
- Population Membrane Permeable-Phenotype (%) [1, 9]: 34%
- Population Mitochondria Different-Phenotype (%) [1, 9]: 34%
- Population Mitotic Cells (%) [1, 9]: 14%
- Population Normal (%) [1, 9]: 80%
- Population Pyknosed Nuclei (%) [1, 9]: 45%
- Population Tubulin-Different-Phenotype (%) [1, 9]: 37%
- Total Cell Count [1, 9]: 280
- Population Apoptotic (%) [1, 10]: 91%
- Population Fragmented Nuclei (%) [1, 10]: 35%
- Population Healthy Nuclei (%) [1, 10]: 25%
- Population Hoechst High Intensity Objects (%) [1, 10]: 21%
- Population Membrane Permeable-Phenotype (%) [1, 10]: 33%
- Population Mitochondria Different-Phenotype (%) [1, 10]: 41%
- Population Mitotic Cells (%) [1, 10]: 8%
- Population Normal (%) [1, 10]: 78%
- Population Pyknosed Nuclei (%) [1, 10]: 38%
- Population Tubulin-Different-Phenotype (%) [1, 10]: 30%
- Total Cell Count [1, 10]: 196
- Population Apoptotic (%) [1, 11]: 44%
- Population Fragmented Nuclei (%) [1, 11]: 5%
- Population Healthy Nuclei (%) [1, 11]: 90%
- Population Hoechst High Intensity Objects (%) [1, 11]: 2%
- Population Membrane Permeable-Phenotype (%) [1, 11]: 12%
- Population Mitochondria Different-Phenotype (%) [1, 11]: 21%
- Population Mitotic Cells (%) [1, 11]: 55%
- Population Normal (%) [1, 11]: 97%
- Population Pyknosed Nuclei (%) [1, 11]: 3%
- Population Tubulin-Different-Phenotype (%) [1, 11]: 30%
- Total Cell Count [1, 11]: 144
- Population Apoptotic (%) [1, 12]: 50%
- Population Fragmented Nuclei (%) [1, 12]: 7%
- Population Healthy Nuclei (%) [1, 12]: 89%
- Population Hoechst High Intensity Objects (%) [1, 12]: 7%
- Population Membrane Permeable-Phenotype (%) [1, 12]: 8%
- Population Mitochondria Different-Phenotype (%) [1, 12]: 38%
- Population Mitotic Cells (%) [1, 12]: 50%
- Population Normal (%) [1, 12]: 92%
- Population Tubulin-Different-Phenotype (%) [1, 12]: 37%
- Total Cell Count [1, 12]: 80
- Growth Rate [2, 13]: 1
- Growth Rate [2, 14]: 0
- Growth Rate [2, 15]: 0
- Growth Rate [2, 16]: 0
- Growth Rate [2, 17]: 0
- Growth Rate [3, 18]: 0
- Growth Rate ([3]; 18 h, replicate number 2, timepoint 18 hours): 1
- Growth Rate [3, 17]: 1
- Growth Rate [3, 19]: 0
- Growth Rate [4, 18]: 1
- Growth Rate [4, 14]: 0
- Growth Rate [4, 15]: 0
- Growth Rate [4, 16]: 0
- Growth Rate [4, 17]: 0

SMILES: N#Cc1cnc(Nc2cc(NC[C@H]3CNCCO3)c(C(F)(F)F)cn2)cn1 [SRA-737]
- Population Apoptotic (%) [1, 5]: 18%
- Population Fragmented Nuclei (%) [1, 5]: 0%
- Population Healthy Nuclei (%) [1, 5]: 89%
- Population Hoechst High Intensity Objects (%) [1, 5]: 6%
- Population Membrane Permeable-Phenotype (%) [1, 5]: 7%
- Population Mitochondria Different-Phenotype (%) [1, 5]: 14%
- Population Mitotic Cells (%) [1, 5]: 81%
- Population Normal (%) [1, 5]: 93%
- Population Pyknosed Nuclei (%) [1, 5]: 9%
- Population Tubulin-Different-Phenotype (%) [1, 5]: 26%
- Total Cell Count [1, 5]: 249
- Population Apoptotic (%) [1, 6]: 16%
- Population Fragmented Nuclei (%) [1, 6]: 4%
- Population Healthy Nuclei (%) [1, 6]: 90%
- Population Hoechst High Intensity Objects (%) [1, 6]: 9%
- Population Membrane Permeable-Phenotype (%) [1, 6]: 10%
- Population Mitochondria Different-Phenotype (%) [1, 6]: 18%
- Population Mitotic Cells (%) [1, 6]: 83%
- Population Normal (%) [1, 6]: 90%
- Population Pyknosed Nuclei (%) [1, 6]: 4%
- Population Tubulin-Different-Phenotype (%) [1, 6]: 30%
- Total Cell Count [1, 6]: 142
- Population Apoptotic (%) [1, 7]: 50%
- Population Fragmented Nuclei (%) [1, 7]: 5%
- Population Healthy Nuclei (%) [1, 7]: 87%
- Population Hoechst High Intensity Objects (%) [1, 7]: 4%
- Population Membrane Permeable-Phenotype (%) [1, 7]: 11%
- Population Mitochondria Different-Phenotype (%) [1, 7]: 9%
- Population Mitotic Cells (%) [1, 7]: 50%
- Population Normal (%) [1, 7]: 95%
- Population Pyknosed Nuclei (%) [1, 7]: 6%
- Population Tubulin-Different-Phenotype (%) [1, 7]: 15%
- Total Cell Count [1, 7]: 193
- Population Apoptotic (%) [1, 8]: 23%
- Population Fragmented Nuclei (%) [1, 8]: 4%
- Population Healthy Nuclei (%) [1, 8]: 85%
- Population Hoechst High Intensity Objects (%) [1, 8]: 9%
- Population Membrane Permeable-Phenotype (%) [1, 8]: 15%
- Population Mitochondria Different-Phenotype (%) [1, 8]: 7%
- Population Mitotic Cells (%) [1, 8]: 76%
- Population Normal (%) [1, 8]: 90%
- Population Pyknosed Nuclei (%) [1, 8]: 10%
- Population Tubulin-Different-Phenotype (%) [1, 8]: 16%
- Total Cell Count [1, 8]: 143
- Population Apoptotic (%) [1, 9]: 5%
- Population Fragmented Nuclei (%) [1, 9]: 0%
- Population Membrane Permeable-Phenotype (%) [1, 9]: 5%
- Population Mitochondria Different-Phenotype (%) [1, 9]: 12%
- Population Mitotic Cells (%) [1, 9]: 94%
- Population Pyknosed Nuclei (%) [1, 9]: 5%
- Population Tubulin-Different-Phenotype (%) [1, 9]: 31%
- Total Cell Count [1, 9]: 330
- Population Apoptotic (%) [1, 10]: 0%
- Population Fragmented Nuclei (%) [1, 10]: 2%
- Population Healthy Nuclei (%) [1, 10]: 93%
- Population Hoechst High Intensity Objects (%) [1, 10]: 3%
- Population Membrane Permeable-Phenotype (%) [1, 10]: 6%
- Population Mitochondria Different-Phenotype (%) [1, 10]: 23%
- Population Mitotic Cells (%) [1, 10]: 100%
- Population Normal (%) [1, 10]: 96%
- Population Pyknosed Nuclei (%) [1, 10]: 4%
- Population Tubulin-Different-Phenotype (%) [1, 10]: 38%
- Total Cell Count [1, 10]: 179
- Population Apoptotic (%) [1, 11]: 18%
- Population Fragmented Nuclei (%) [1, 11]: 4%
- Population Healthy Nuclei (%) [1, 11]: 88%
- Population Hoechst High Intensity Objects (%) [1, 11]: 4%
- Population Membrane Permeable-Phenotype (%) [1, 11]: 8%
- Population Mitochondria Different-Phenotype (%) [1, 11]: 10%
- Population Mitotic Cells (%) [1, 11]: 81%
- Population Normal (%) [1, 11]: 95%
- Population Pyknosed Nuclei (%) [1, 11]: 6%
- Population Tubulin-Different-Phenotype (%) [1, 11]: 19%
- Total Cell Count [1, 11]: 243
- Population Apoptotic (%) [1, 12]: 50%
- Population Fragmented Nuclei (%) [1, 12]: 5%
- Population Healthy Nuclei (%) [1, 12]: 87%
- Population Hoechst High Intensity Objects (%) [1, 12]: 8%
- Population Mitochondria Different-Phenotype (%) [1, 12]: 19%
- Population Mitotic Cells (%) [1, 12]: 50%
- Population Normal (%) [1, 12]: 91%
- Population Tubulin-Different-Phenotype (%) [1, 12]: 12%
- Total Cell Count [1, 12]: 168
- Growth Rate [2, 18]: 1
- Growth Rate [2, 13]: 0
- Growth Rate [2, 14]: 0
- Growth Rate [2, 15]: 0
- Growth Rate [2, 16]: 0
- Growth Rate [2, 17]: 0
- Growth Rate [3, 18]: 0
- Growth Rate [3, 14]: 1
- Growth Rate [3, 15]: 1
- Growth Rate [3, 16]: 1
- Growth Rate [3, 17]: 0
- Growth Rate [3, 19]: 1
- Growth Rate [4, 18]: 0
- Growth Rate [4, 14]: 0
- Growth Rate [4, 15]: 0
- Growth Rate [4, 16]: 0
- Growth Rate [4, 17]: 0
